An excerpt weighted towards active compounds, which were near 1.7% of everything screened.
SUMO1-SIM PPI – modulators of human SUMO1-mediated protein-protein interactions | hit rate 0.33% among 360,000 | AID 602429 | P63165 | inhibition, % at 20 µM | SUMO1 binding to a labelled peptide, TR-FRET, 1 h; in the data active means inhibition above about 37%
Target sequence (P63165 whole entry, looked up): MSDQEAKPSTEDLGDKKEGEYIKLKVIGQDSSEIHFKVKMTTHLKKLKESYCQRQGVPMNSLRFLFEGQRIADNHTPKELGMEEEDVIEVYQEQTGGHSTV
DNMT1 inh – inhibitors of human DNMT1. P26358. DNMT1 molecular beacon, Hinp1I cleavage, fluorescence. inhibition (reported as % activation of signal), % at 10 µM. hit rate 0.83% among 360,000. AID 588458; in the data active means inhibition above about 50%
Scp1 inh – inhibitors of human Scp-1 phosphatase | Q9GZU7 | Recombinant Scp1, phosphopeptide, malachite green phosphate absorbance | inhibition, % at 20 µM | hit rate 0.88% among 340,000;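 active means inhibition above about 50% at 20 µM, limit read from the data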;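 further: plate controls were DMSO wells with enzyme for no effect and wells lacking enzyme for full effect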
Target sequence (Q9GZU7 76-261 limits assumed): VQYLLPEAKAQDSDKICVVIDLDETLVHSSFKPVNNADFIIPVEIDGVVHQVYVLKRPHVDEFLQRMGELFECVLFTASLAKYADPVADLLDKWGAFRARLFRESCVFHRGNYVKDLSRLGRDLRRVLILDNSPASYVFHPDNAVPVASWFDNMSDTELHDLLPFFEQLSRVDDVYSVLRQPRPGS
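Assay system: SCP-1 catalytic fragment, aa 76-261 | Buffer or medium: Tris acetate buffer pH 5.5 with MgCl2 and Tween-20 | Compound: One concentration, 20 µM, with 1.0% DMSO | Also added: Phospho 17-mer peptide substrate | Signal: Absorbance at 630 nm | Incubation: 45 min enzyme reaction at room temperature | Measure: % inhibition of SCP-1 phosphate liberation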
LMPTP block – blocks human LMPTP phosphatase; recombinant LMPTP-A, OMFP fluorogenic substrate, fluorescence intensity; hit rate 0.22% among 360,000; inhibition, % at 20 µM;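 active means compounds that cut the enzyme signal by at least half of the control window in the single-dose screen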;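 further: plate controls were DMSO wells with enzyme plus substrate for no effect and substrate without enzyme for full effect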
Target sequence (P24666 whole entry, looked up): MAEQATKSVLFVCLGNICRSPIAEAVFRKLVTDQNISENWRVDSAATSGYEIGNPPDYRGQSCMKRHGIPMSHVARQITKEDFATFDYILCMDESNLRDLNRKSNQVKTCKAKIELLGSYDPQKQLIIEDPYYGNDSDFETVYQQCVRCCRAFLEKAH
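Assay system: LMPTP-A phosphatase enzyme | Input: 0.625 nM enzyme | Also added: Fluorogenic phosphatase substrate OMFP at 400 µM final | Compound dosing: One test concentration per compound, 20 µM, with 3% DMSO overall | Schedule: 50 min enzyme reaction at room temperature, protected from light | Signal: Fluorescence intensity | Benchmarks: no-enzyme and uninhibited controls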
STEP inh – STEP (human) phosphatase inhibition | recombinant STEP, OMFP fluorogenic substrate, fluorescence | inhibition, % at 20 µM | AID 588621 | P54829 | hit rate 0.25% among 360,000;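 active means inhibition at 20 µM, scaled per plate between control wells, above about 37%, limit read from the data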;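 further: 0% = DMSO with enzyme and substrate and 100% = substrate only without enzyme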
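Also added – OMFP at 25 µM · Test system – STEP tyrosine phosphatase · Technique – FITC-channel fluorescence of OMFP product · Schedule – 20 min at room temperature, dark · Evaluation – control-normalized % inhibition with plate pattern correction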
STEP inh conf – confirmation of human STEP phosphatase inhibitors; shares compounds with STEP inh; inhibition, % at 20 µM; hit rate 32% among 520; recombinant STEP, OMFP fluorogenic substrate, fluorescence; AID 623866; call rule not given here;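 further: 0% = enzyme with substrate plus DMSO and 100% = substrate without enzyme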
Active calls of the source: *; · = not tested or not shown.

SMILES | SUMO1-SIM PPI | DNMT1 inh | Scp1 inh | LMPTP block | STEP inh | STEP inh conf
CCN(CC)C(=O)[C@H]1C[C@H](CC(=O)NCCC2=CCCCC2)C(=O)N2CCc3c([nH]c4ccc(Cl)cc34)[C@]12C | 4 | -12 | 1 | 2 | 0 | ·
CC1=C(O)C(=O)C(C2=C(O)C(=O)C(C)=C(O)C2=O)=C(O)C1=O | -13 | 1 | -1 | 4 | 65* | 21*
CC(=O)Nc1ccc(C(=O)CN2CCN(c3ccccc3)CC2)cc1 | 70* | -7 | -1 | 4 | 47* | 16
CCOc1ccc(CCNC(=O)COC(=O)c2cc(=O)[nH]c3ccccc23)cc1OCC | -6 | 0 | -4 | -1 | 1 | ·
Cc1sc2nc(CSC(C)C(=O)Nc3ccc(Cl)cn3)[nH]c(=O)c2c1C (centres undefined) | 6 | 2 | 2 | -2 | 79* | 60*
Cc1cc([N+](=O)[O-])c(C)cc1-c1ccc(/C=N/n2cnnc2)o1 | -13 | 2 | 46 | 9 | 50* | -1
O=C(Cn1cnc2sc(-c3ccccc3)cc2c1=O)NCCc1ccccc1 | 6 | 26 | 22 | 1 | 1 | ·
CCCc1nc2ccccc2c(C(=O)OCC(=O)N2CCc3ccccc32)c1CC | -2 | -7 | -2 | 4 | 2 | ·
O=C(N/N=C/c1ccc2c(c1)OCO2)c1sc2cccc(Cl)c2c1Cl | -3 | 35 | -7 | 1 | 0 | ·
CSc1ccccc1NC(=O)CN(C)C(=O)c1cccc(S(=O)(=O)N(C)C)c1 | -10 | 2 | 1 | 4 | 49* | 8
C#CCNC(=O)C[C@@H]1C[C@@]2(C(=O)OCC)CCCC=C2N(Cc2ccccc2)C1=O | 3 | · | · | -1 | · | ·
COc1ccc(-c2csc(N3CCC(C(N)=O)(N4CCCCC4)CC3)n2)cc1 | -4 | 3 | -5 | 1 | 71* | -2
CSc1cccc(NC(=O)CCc2ccccc2)c1 | 4 | 4 | -10 | 0 | 7 | ·
CC1=C(C(=O)OCc2ccccc2)C(c2cccc([N+](=O)[O-])c2)NC(=O)N1CCCCCC(=O)O (centres undefined) | -8 | 6 | -4 | -1 | 0 | ·
O=C(Nc1ccc(C(=O)N2CCCCC2)cc1)c1cccs1 | -17 | 7 | -7 | 2 | 68* | 4
Cc1[nH]c2ccccc2c1N=Nc1ccc(F)cc1 | -8 | -13 | 9 | 2 | -2 | ·
CCOC(=O)[C@@H]1[C@H]2COc3ccccc3[C@H]2N2C(=O)N(c3ccc(C(F)(F)F)cc3)C(=O)[C@]12C | 5 | -8 | -11 | 4 | 1 | ·
O=C(/C=C/c1ccccc1Cl)N1CCN(c2ncccn2)CC1 | -7 | 7 | -1 | -1 | 68* | -4
CC(=O)Nc1cc(-c2ccc(N(C)C)cc2)cn2c(-c3ccc(F)c(Cl)c3)cnc12 | -4 | 10 | · | 1 | 0 | ·
Cc1ccc(-c2ccc(/C=C3\SC(N4CCOCC4)=NC3=O)o2)cc1 | -17 | -2 | 5 | 3 | 7 | ·
c1ccc2[nH]c(NCc3ccc4c(c3)OCO4)nc2c1 | -3 | 0 | -5 | 1 | 1 | ·
COC(=O)c1ccc(NC(=O)c2cn(-c3ccccc3)nc2-c2ccncc2)cc1 | 19 | -8 | 6 | 1 | 46* | -4
Cc1cc(N(C)NC(=S)Nc2ccccc2)nc(C)n1 | 0 | 2 | -8 | -1 | -3 | ·
CCOc1ccc(C(=O)Nc2cc(-c3nc4ccccc4[nH]3)ccc2Cl)cc1[N+](=O)[O-] | 18 | -13 | 7 | 2 | 54* | 47*
Nc1ccc2c(O)cc(S(=O)(=O)O)cc2c1 | 37 | 93* | 67* | 26 | 38* | 68*
SMILES | SUMO1-SIM PPI | DNMT1 inh | Scp1 inh | LMPTP block | STEP inh | STEP inh conf
O=C(N/N=C/c1cccc([N+](=O)[O-])c1)c1cccc(Br)c1 | 4 | -2 | -7 | 0 | -3 | ·
Cn1cc(P(=O)(N2CCOCC2)N2CCOCC2)cc1P(=S)(N1CCOCC1)N1CCOCC1 | -1 | 0 | -7 | -1 | 62* | 23
CCC(CC)c1nnc(NC(=O)c2cc(C(=O)OC)cc([N+](=O)[O-])c2)s1 | -17 | 7 | -9 | 1 | 97* | 69*
CCOC1CCCc2oc(-c3ccc(OC)cc3)c(C#CCCO)c21 (centres undefined) | -4 | · | · | 0 | · | ·
NC(=NCc1ccc2c(c1)OCO2)NC(=O)c1ccccc1 | 12 | -8 | 15 | 22 | 70* | 35*
CCOC(=O)C[C@@H]1OC[C@H](C)N1S(=O)(=O)c1ccc(C)cc1 | -5 | · | · | -1 | · | ·
